Measured values as given in ChEMBL document CHEMBL2062435, “Synthesis and in vitro antibacterial activity of gemifloxacin derivatives containing a substituted benzyloxime moiety” (2012).

Tested on: Klebsiella pneumoniae
Assay: Antimicrobial activity against Klebsiella pneumoniae 10-2 after 18-24 hrs by two-fold serial dilution method
Format: functional
Procedure, shortened: (§1)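 Agar-medium twofold serial dilution against Gram-positive and Gram-negative strains; MIC taken as the lowest compound concentration giving complete inhibition of bacterial growth after incubation at 35 °C for 18-24 h.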

Row | SMILES | MIC [µg/mL]
1 | COc1cc(CO/N=C2\CN(c3nc4c(cc3F)c(=O)c(C(=O)O)cn4C3CC3)CC2CN)cc(Cl)c1OC.CS(=O)(=O)O (racemic) | 128

Tested on: Enterococcus faecalis
Assay: Antimicrobial activity against Enterococcus faecalis 10-6 after 18-24 hrs by two-fold serial dilution method
Format: functional
Procedure, shortened: as §1

Row | SMILES | MIC [µg/mL]
2 | COc1cc(CO/N=C2\CN(c3nc4c(cc3F)c(=O)c(C(=O)O)cn4C3CC3)CC2CN)cc(Cl)c1OC.CS(=O)(=O)O (racemic) | 4

Tested on: Pseudomonas aeruginosa
Assay: Antimicrobial activity against extended spectrum beta-lactamases-producing Pseudomonas aeruginosa 10-20 after 18-24 hrs by two-fold serial dilution method
Format: functional
Procedure, shortened: as §1

Row | SMILES | MIC [µg/mL]
3 | COc1cc(CO/N=C2\CN(c3nc4c(cc3F)c(=O)c(C(=O)O)cn4C3CC3)CC2CN)cc(Cl)c1OC.CS(=O)(=O)O (racemic) | 8

Tested on: Pseudomonas aeruginosa
Assay: Antimicrobial activity against extended spectrum beta-lactamases-producing Pseudomonas aeruginosa 10-9 after 18-24 hrs by two-fold serial dilution method
Format: functional
Procedure, shortened: as §1

Row | SMILES | MIC [µg/mL]
4 | COc1cc(CO/N=C2\CN(c3nc4c(cc3F)c(=O)c(C(=O)O)cn4C3CC3)CC2CN)cc(Cl)c1OC.CS(=O)(=O)O (racemic) | 16

Tested on: Enterococcus faecium
Assay: Antimicrobial activity against Enterococcus faecium 10-9 after 18-24 hrs by two-fold serial dilution method
Format: functional
Procedure, shortened: as §1

Row | SMILES | MIC [µg/mL]
5 | COc1cc(CO/N=C2\CN(c3nc4c(cc3F)c(=O)c(C(=O)O)cn4C3CC3)CC2CN)cc(Cl)c1OC.CS(=O)(=O)O (racemic) | 16

Tested on: Enterococcus faecalis
Assay: Antimicrobial activity against Enterococcus faecalis 10-5 after 18-24 hrs by two-fold serial dilution method
Format: functional
Procedure, shortened: as §1

Row | SMILES | MIC [µg/mL]
6 | COc1cc(CO/N=C2\CN(c3nc4c(cc3F)c(=O)c(C(=O)O)cn4C3CC3)CC2CN)cc(Cl)c1OC.CS(=O)(=O)O (racemic) | 0.25

Tested on: Klebsiella pneumoniae
Assay: Antimicrobial activity against Klebsiella pneumoniae 10-4 after 18-24 hrs by two-fold serial dilution method
Format: functional
Procedure, shortened: as §1

Row | SMILES | MIC [µg/mL]
7 | COc1cc(CO/N=C2\CN(c3nc4c(cc3F)c(=O)c(C(=O)O)cn4C3CC3)CC2CN)cc(Cl)c1OC.CS(=O)(=O)O (racemic) | > 128

Tested on: Klebsiella pneumoniae
Assay: Antimicrobial activity against extended spectrum beta-lactamases-producing Klebsiella pneumoniae 10-2 after 18-24 hrs by two-fold serial dilution method
Format: functional
Procedure, shortened: as §1

Row | SMILES | MIC [µg/mL]
8 | COc1cc(CO/N=C2\CN(c3nc4c(cc3F)c(=O)c(C(=O)O)cn4C3CC3)CC2CN)cc(Cl)c1OC.CS(=O)(=O)O (racemic) | > 128

Tested on: Streptococcus pneumoniae
Assay: Antimicrobial activity against extended spectrum beta-lactamases-producing Streptococcus pneumoniae 10-1 after 18-24 hrs by two-fold serial dilution method
Format: functional
Procedure, shortened: as §1

Row | SMILES | MIC [µg/mL]
9 | COc1cc(CO/N=C2\CN(c3nc4c(cc3F)c(=O)c(C(=O)O)cn4C3CC3)CC2CN)cc(Cl)c1OC.CS(=O)(=O)O (racemic) | 0.06

Tested on: Escherichia coli
Assay: Antimicrobial activity against extended spectrum beta-lactamases-producing Escherichia coli 10-2 after 18-24 hrs by two-fold serial dilution method
Format: functional
Procedure, shortened: as §1

Row | SMILES | MIC [µg/mL]
10 | COc1cc(CO/N=C2\CN(c3nc4c(cc3F)c(=O)c(C(=O)O)cn4C3CC3)CC2CN)cc(Cl)c1OC.CS(=O)(=O)O (racemic) | > 128

Tested on: Staphylococcus epidermidis
Assay: Antimicrobial activity against extended spectrum beta-lactamases-producing methicillin-sensitive Staphylococcus epidermidis 10-15 after 18-24 hrs by two-fold serial dilution method
Format: functional
Procedure, shortened: as §1

Row | SMILES | MIC [µg/mL]
11 | COc1cc(CO/N=C2\CN(c3nc4c(cc3F)c(=O)c(C(=O)O)cn4C3CC3)CC2CN)cc(Cl)c1OC.CS(=O)(=O)O (racemic) | 4

Tested on: Staphylococcus aureus
Assay: Antimicrobial activity against extended spectrum beta-lactamases-producing methicillin-resistant Staphylococcus aureus 10-15 after 18-24 hrs by two-fold serial dilution method
Format: functional
Procedure, shortened: (§2)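 Agar twofold serial dilution MIC against clinical isolates. MIC was taken as the lowest concentration giving complete inhibition of bacterial growth after incubation at 35 °C for 18-24 h.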

Row | SMILES | MIC [µg/mL]
12 | COc1cc(CO/N=C2\CN(c3nc4c(cc3F)c(=O)c(C(=O)O)cn4C3CC3)CC2CN)cc(Cl)c1OC.CS(=O)(=O)O (racemic) | 0.25

Tested on: Klebsiella pneumoniae
Assay: Antimicrobial activity against extended spectrum beta-lactamases-producing Klebsiella pneumoniae 10-3 after 18-24 hrs by two-fold serial dilution method
Format: functional
Procedure, shortened: as §1

Row | SMILES | MIC [µg/mL]
13 | COc1cc(CO/N=C2\CN(c3nc4c(cc3F)c(=O)c(C(=O)O)cn4C3CC3)CC2CN)cc(Cl)c1OC.CS(=O)(=O)O (racemic) | > 128

Tested on: Escherichia coli
Assay: Antimicrobial activity against Escherichia coli 10-3 after 18-24 hrs by two-fold serial dilution method
Format: functional
Procedure, shortened: as §1

Row | SMILES | MIC [µg/mL]
14 | COc1cc(CO/N=C2\CN(c3nc4c(cc3F)c(=O)c(C(=O)O)cn4C3CC3)CC2CN)cc(Cl)c1OC.CS(=O)(=O)O (racemic) | 128

Tested on: Pseudomonas aeruginosa
Assay: Antimicrobial activity against extended spectrum beta-lactamases-producing Pseudomonas aeruginosa 10-18 after 18-24 hrs by two-fold serial dilution method
Format: functional
Procedure, shortened: as §1

Row | SMILES | MIC [µg/mL]
15 | COc1cc(CO/N=C2\CN(c3nc4c(cc3F)c(=O)c(C(=O)O)cn4C3CC3)CC2CN)cc(Cl)c1OC.CS(=O)(=O)O (racemic) | 16

Tested on: Escherichia coli
Assay: Antimicrobial activity against Escherichia coli 10-2 after 18-24 hrs by two-fold serial dilution method
Format: functional
Procedure, shortened: as §1

Row | SMILES | MIC [µg/mL]
16 | COc1cc(CO/N=C2\CN(c3nc4c(cc3F)c(=O)c(C(=O)O)cn4C3CC3)CC2CN)cc(Cl)c1OC.CS(=O)(=O)O (racemic) | 16

Tested on: Staphylococcus aureus
Assay: Antimicrobial activity against extended spectrum beta-lactamases-producing methicillin-resistant Staphylococcus aureus 10-11 after 18-24 hrs by two-fold serial dilution method
Format: functional
Procedure, shortened: as §2

Row | SMILES | MIC [µg/mL]
17 | COc1cc(CO/N=C2\CN(c3nc4c(cc3F)c(=O)c(C(=O)O)cn4C3CC3)CC2CN)cc(Cl)c1OC.CS(=O)(=O)O (racemic) | 4

Tested on: Staphylococcus epidermidis
Assay: Antimicrobial activity against extended spectrum beta-lactamases-producing methicillin-sensitive Staphylococcus epidermidis 10-13 after 18-24 hrs by two-fold serial dilution method
Format: functional
Procedure, shortened: as §1

Row | SMILES | MIC [µg/mL]
18 | COc1cc(CO/N=C2\CN(c3nc4c(cc3F)c(=O)c(C(=O)O)cn4C3CC3)CC2CN)cc(Cl)c1OC.CS(=O)(=O)O (racemic) | 0.015
